In series [1] the target is T1, Potassium/sodium hyperpolarization-activated cyclic nucleotide-gated channel 4 (Homo sapiens) (UniProt Q9Y3Q4).
T1 sequence (whole entry): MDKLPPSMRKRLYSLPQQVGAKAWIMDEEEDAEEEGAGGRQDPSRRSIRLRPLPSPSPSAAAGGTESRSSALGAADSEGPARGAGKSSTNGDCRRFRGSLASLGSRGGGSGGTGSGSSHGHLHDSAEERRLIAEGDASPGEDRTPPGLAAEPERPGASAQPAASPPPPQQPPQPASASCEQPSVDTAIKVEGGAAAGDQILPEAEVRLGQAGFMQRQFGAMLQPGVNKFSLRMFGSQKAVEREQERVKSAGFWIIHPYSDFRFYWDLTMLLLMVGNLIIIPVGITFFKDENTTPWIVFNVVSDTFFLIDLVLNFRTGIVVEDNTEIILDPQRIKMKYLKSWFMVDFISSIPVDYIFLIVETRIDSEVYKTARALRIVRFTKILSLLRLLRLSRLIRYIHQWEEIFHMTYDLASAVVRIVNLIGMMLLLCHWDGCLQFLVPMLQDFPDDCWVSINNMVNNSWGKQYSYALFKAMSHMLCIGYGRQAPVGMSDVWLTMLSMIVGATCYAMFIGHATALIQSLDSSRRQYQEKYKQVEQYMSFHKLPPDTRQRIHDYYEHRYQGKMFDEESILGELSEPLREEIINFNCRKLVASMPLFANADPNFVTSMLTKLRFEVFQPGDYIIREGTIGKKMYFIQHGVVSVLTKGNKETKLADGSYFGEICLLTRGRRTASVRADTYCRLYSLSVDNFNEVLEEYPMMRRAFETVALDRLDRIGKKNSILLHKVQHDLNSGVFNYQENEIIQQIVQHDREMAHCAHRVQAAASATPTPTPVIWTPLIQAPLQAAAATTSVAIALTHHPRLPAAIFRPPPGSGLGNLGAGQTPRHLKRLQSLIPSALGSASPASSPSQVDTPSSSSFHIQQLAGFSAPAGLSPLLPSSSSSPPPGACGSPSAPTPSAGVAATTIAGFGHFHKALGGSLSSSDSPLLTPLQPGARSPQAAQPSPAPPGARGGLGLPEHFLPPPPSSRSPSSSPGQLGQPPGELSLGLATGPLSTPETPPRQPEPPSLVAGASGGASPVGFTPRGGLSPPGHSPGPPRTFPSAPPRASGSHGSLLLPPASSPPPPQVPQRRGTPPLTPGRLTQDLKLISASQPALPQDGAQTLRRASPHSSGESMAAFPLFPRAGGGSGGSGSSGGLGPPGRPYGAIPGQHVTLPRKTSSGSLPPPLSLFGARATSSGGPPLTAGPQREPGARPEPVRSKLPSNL
As to the kind of experiment: Inhibition of HCN4 at 10 uM after 5 mins by patch clamp assay. The method in brief:
(§1)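 Cardiac ion channel panel run by a contract lab on an automated parallel patch-clamp system at room temperature. Each of 12 cardiac channels was tested with 10 µM compound for 5 min exposure, in two cells per channel (n ≥ 2). Values are reported as mean % inhibition.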
A general note: The patch-clamp technique gives a direct electrical read-out from membranes.

The target in the next series is T2, Kir2.1 (Homo sapiens, UniProt P63252).
T2 sequence (P63252 whole entry): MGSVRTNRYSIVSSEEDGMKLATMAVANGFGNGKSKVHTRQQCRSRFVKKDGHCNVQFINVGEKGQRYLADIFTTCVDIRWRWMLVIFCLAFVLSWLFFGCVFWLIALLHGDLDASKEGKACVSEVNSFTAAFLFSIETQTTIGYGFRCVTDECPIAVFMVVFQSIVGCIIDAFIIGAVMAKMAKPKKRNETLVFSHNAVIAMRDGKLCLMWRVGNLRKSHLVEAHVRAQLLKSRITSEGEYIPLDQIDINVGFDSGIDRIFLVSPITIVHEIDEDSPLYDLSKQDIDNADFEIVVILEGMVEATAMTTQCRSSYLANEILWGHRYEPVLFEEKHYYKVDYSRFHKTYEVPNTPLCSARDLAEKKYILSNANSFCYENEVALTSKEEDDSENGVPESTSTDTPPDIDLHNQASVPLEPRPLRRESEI
As to the kind of experiment: Inhibition of Kir2.1 at 10 uM after 5 mins by patch clamp assay. Put shortly:
as §1

The target in series [2] is Sulfonylurea receptor 2, Kir6.2 (Homo sapiens) (UniProt Q14654+O60706). As to the kind of experiment: Inhibition of Kir6.2/SUR2A at 10 uM after 5 mins by patch clamp assay. The method in brief:
(§2)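 Fixed-concentration screen across a panel of 12 cloned cardiac ion channels. The compound was tested at 10 µM for 5 min exposure at room temperature by automated parallel patch clamp, in two cells (n ≥ 2) per channel. Values are mean percent inhibition of channel current.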

The nature of series [3]: Inhibition of KvLQT/minK at 10 uM after 5 mins by patch clamp assay. Put shortly:
as §2

For series [4], the target named is Sulfonylurea receptor 2, Kir6.2 (Homo sapiens, UniProt O60706+Q14654). As to the kind of experiment: Inhibition of human kir6.2/SUR2A ion channel coexpressed in human HEK293 cells after 5 mins by patch clamp assay. It is filed as cell-based. The method in brief: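 Human KCNJ11 (Kir6.2) and SUR2A were co-expressed in HEK293 cells to give the ATP-sensitive current IKATP. The assay was run at room temperature by automated parallel patch clamp, with dose-response at 0.2, 0.6, 1.6 and 5 µM. Exposure was 5 min per concentration, with each concentration in two cells (n ≥ 2).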
Sequence of Sulfonylurea receptor 2, Kir6.2 (Q14654 whole entry): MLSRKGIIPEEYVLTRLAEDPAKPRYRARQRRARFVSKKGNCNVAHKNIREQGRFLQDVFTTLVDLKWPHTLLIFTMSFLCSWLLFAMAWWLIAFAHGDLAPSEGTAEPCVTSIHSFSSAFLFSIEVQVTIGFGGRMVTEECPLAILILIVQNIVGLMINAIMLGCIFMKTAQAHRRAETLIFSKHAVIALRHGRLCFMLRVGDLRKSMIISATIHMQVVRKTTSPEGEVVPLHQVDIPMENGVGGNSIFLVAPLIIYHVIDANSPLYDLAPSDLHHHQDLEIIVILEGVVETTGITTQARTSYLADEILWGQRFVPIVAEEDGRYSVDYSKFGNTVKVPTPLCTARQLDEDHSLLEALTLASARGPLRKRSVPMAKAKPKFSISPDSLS
Sequence of Sulfonylurea receptor 2, Kir6.2 (O60706 whole entry): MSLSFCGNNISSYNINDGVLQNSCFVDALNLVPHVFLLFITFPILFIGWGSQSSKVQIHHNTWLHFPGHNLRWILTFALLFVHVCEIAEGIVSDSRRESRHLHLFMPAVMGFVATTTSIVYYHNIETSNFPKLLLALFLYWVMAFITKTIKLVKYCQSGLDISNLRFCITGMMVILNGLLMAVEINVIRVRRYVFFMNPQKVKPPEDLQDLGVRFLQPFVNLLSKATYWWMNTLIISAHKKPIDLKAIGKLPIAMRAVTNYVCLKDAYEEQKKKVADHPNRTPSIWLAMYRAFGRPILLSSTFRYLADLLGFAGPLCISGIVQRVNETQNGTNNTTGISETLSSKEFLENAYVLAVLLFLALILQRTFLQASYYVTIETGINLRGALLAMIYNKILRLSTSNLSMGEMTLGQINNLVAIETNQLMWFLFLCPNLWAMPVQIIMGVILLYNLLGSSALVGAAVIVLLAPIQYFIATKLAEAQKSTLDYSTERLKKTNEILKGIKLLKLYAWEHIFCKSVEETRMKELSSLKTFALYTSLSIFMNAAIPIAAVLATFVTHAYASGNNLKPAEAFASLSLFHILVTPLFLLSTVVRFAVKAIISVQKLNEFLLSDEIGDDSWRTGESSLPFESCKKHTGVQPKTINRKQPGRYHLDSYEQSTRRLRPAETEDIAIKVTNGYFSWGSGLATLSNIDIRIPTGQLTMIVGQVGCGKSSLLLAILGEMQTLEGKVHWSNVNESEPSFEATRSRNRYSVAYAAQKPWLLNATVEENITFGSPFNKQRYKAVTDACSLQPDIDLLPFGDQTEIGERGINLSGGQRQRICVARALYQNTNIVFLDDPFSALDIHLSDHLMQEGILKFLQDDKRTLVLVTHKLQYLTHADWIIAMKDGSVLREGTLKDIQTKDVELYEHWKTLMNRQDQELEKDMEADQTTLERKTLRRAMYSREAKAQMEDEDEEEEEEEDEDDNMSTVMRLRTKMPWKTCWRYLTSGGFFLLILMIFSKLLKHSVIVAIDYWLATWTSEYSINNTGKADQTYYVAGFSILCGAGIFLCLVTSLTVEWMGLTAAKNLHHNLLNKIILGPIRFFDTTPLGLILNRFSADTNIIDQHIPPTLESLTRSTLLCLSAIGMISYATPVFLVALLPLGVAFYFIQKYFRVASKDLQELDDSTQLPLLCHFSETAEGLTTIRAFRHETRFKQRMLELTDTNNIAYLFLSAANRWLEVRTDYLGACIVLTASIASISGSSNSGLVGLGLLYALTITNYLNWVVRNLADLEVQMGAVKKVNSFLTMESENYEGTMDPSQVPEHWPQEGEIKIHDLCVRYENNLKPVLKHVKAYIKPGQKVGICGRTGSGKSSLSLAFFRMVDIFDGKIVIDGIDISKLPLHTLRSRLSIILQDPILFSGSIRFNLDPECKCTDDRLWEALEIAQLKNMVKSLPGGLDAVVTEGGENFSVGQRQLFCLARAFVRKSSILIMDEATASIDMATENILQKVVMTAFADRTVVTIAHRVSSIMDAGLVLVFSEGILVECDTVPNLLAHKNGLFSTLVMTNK

Take `CCCNCC(O)COc1ccccc1C(=O)CCc1ccccc1` (racemic) [PROPAFENONE]: the inhibition (usually how much of the control response was suppressed) in series [1] amounted to 54.6%; in series [2], 89.6%; in series [3], 33%. The same compound gave an inhibition at 5 min, 10 µM against Kir2.1 of 0.2%. The half-inhibitory concentration (IC50) (as a rule, the concentration at which inhibition is half-maximal) in series [4] was 2200 nM.

The values above are taken from ChEMBL document CHEMBL1914304 (J Med Chem, 2011).
